For one test, the system named is Trypanosoma brucei. The test is described as follows: Antitrypanosomal activity against Trypanosoma brucei Squib 427 assessed as reduction in parasite growth incubated for 72 hrs by resazurin dye based fluorimetric analysis. Format: functional, organism-based. As to conditions: Squib 427, 72 h.
The target of test [1] is 3',5'-cyclic-AMP phosphodiesterase 4D (Homo sapiens, UniProt Q08499). The test is described as follows: Inhibition of human PDE4D2 expressed in Escherichia coli BL21 (DE3) using cAMP as substrate by PDELight HTS cAMP phosphodiesterase Kit based. Summed up: (§1)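 Recombinant catalytic domains, His-tag purified, then ion exchange and size exclusion, were tested with the PDELight HTS cAMP kit in stimulation buffer (50 mM Hepes, 100 mM NaCl, 10 mM MgCl2, 0.5 mM EDTA, 0.05 mg/ml BSA, pH 7.5). Dose-response curves gave Ki, expressed as pKi = −log10(Ki ÷ 1000000).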
Sequence of 3',5'-cyclic-AMP phosphodiesterase 4D (Q08499 whole entry, the tested form may be a part): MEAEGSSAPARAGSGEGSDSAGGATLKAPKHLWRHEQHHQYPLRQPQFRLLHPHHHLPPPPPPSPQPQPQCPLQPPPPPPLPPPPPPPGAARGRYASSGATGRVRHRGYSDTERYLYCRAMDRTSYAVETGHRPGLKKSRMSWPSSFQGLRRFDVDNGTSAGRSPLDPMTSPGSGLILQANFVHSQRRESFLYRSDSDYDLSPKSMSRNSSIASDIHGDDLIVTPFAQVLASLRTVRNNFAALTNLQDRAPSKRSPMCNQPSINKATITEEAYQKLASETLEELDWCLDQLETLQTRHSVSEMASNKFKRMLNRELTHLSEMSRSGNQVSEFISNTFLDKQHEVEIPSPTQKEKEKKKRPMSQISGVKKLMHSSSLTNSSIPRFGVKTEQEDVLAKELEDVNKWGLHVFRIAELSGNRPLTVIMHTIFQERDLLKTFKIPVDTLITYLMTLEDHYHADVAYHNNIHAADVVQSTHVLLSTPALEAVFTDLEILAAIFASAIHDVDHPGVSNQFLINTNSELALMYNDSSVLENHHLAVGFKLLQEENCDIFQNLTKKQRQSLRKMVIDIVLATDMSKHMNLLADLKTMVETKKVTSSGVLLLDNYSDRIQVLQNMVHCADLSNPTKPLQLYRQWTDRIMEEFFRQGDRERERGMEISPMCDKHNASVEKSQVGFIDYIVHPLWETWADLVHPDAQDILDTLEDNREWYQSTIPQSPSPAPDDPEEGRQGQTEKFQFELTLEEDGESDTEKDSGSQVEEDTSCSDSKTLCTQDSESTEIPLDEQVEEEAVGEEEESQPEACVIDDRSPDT

The target of test [2] is T1, Class 1 phosphodiesterase PDEB1 (Trypanosoma brucei, UniProt Q8WQX9).
T1 sequence (Q8WQX9 whole entry): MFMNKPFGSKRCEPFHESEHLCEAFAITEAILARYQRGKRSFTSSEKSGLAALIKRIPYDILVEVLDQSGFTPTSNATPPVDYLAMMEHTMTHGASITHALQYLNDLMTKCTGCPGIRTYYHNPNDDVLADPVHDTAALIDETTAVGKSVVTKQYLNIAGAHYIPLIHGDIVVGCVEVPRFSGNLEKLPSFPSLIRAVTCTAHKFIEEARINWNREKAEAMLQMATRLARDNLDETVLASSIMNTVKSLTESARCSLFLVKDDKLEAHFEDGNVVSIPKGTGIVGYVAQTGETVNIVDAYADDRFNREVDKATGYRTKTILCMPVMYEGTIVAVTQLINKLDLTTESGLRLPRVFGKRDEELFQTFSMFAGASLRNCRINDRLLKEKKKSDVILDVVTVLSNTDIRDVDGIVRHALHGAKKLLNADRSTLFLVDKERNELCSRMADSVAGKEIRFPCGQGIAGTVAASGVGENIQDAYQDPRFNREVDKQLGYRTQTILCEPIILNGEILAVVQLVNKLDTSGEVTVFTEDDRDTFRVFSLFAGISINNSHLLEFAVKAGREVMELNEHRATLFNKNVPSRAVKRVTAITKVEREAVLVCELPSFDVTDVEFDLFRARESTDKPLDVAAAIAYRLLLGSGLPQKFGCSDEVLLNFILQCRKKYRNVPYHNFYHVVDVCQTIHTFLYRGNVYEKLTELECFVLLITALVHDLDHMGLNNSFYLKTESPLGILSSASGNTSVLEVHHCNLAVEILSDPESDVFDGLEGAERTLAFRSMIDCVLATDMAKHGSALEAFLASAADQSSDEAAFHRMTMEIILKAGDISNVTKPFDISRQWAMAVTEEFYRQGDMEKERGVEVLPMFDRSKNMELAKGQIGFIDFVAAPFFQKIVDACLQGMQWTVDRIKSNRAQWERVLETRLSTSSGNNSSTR
Put plainly: Inhibition of Trypanosoma brucei PDEB1 (565 to 918 residues) expressed in Escherichia coli BL21 (DE3) using cAMP as substrate by PDELight HTS cAMP phosphodiesterase Kit based. Summed up: as §1

A short description of test [3]: Cytotoxicity against human MRC5 SV2 cells assessed as reduction in cell viability incubated for 72 hrs by resazurin dye based fluorimetric assay. Particulars: MRC-5 SV2, 72 h. Summed up:
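MRC-5 SV2 fibroblasts grown in Earl's MEM with 5% FBSi, L-glutamine and bicarbonate; 1×10^4 cells/well treated 72 h at 37 °C, 5% CO2; resazurin viability read fluorimetrically (ex 550, em 590 nm). Five 4-fold dilutions from a 64 µM top concentration; IC50 derived from % viability reduction vs untreated wells; tamoxifen as reference.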

Bounds are passed on as bounds.

For `COc1ccc(C2=NN(C3CCN(C(=O)CN4C(=O)CC(Cc5ccccc5)C4=O)CC3)C(=O)[C@@H]3CC=CC[C@H]23)cc1OC` (some centres not stated), the IC50 (in the test on Trypanosoma brucei; in test [3]) was 64600 nM each time. For the same compound, the Ki is 0.316 nM in test [1] and 97.7 nM in test [2].

On to `CC1(C)CC(=O)N(CC(=O)N2CCC(N3N=C(c4ccc(F)c(F)c4)[C@H]4CC=CC[C@H]4C3=O)CC2)C(=O)C1` (relative stereo), for which the IC50 is 47900 nM with Trypanosoma brucei and 30900 nM in test [3]. The compound further showed a Ki in test [2] of more than 9770 nM.

`COc1ccc(C2=NN(C3CN(c4ncnc5ccsc45)C3)C(=O)[C@@H]3CC=CC[C@H]23)cc1OC`: the values for the IC50 (with Trypanosoma brucei; in test [3]) were 15100 nM and 64600 nM, respectively. Also, the results for the Ki in test [1] and in test [2] were 0.562 nM and 288 nM, respectively.

In the case of `COc1ccc(C2=NN(C3CN(c4nc(N)nc5sccc45)C3)C(=O)[C@@H]3CC=CC[C@H]23)cc1OC`, the IC50 in the test on Trypanosoma brucei is 7760 nM; in test [3], 64600 nM. Besides, the Ki in test [1] was 1.17 nM; in test [2] it was 275 nM.

For the compound `CC1(C)CC(=O)N(CC(=O)N2CCC(N3N=C(c4ccc(OC(F)F)c(OC(F)F)c4)[C@H]4CC=CC[C@H]4C3=O)CC2)C(=O)C1`, the IC50 in the test with Trypanosoma brucei is 1000 nM; in test [3], 64600 nM. For the same compound, the inhibitory constant (Ki) in test [1] was 0.302 nM; in test [2], 407 nM.

Turning to `COc1ccc(C2=NN(C3CCN(c4nc(N)nc5sccc45)CC3)C(=O)[C@@H]3CCCC[C@H]23)cc1OC`, the half-inhibitory concentration (IC50) is 955 nM with Trypanosoma brucei and 28800 nM in test [3]. In addition, the Ki is 0.661 nM in test [1] and 93.3 nM in test [2].

`COc1ccc(C2=NN(C3CCN(c4nc(N)c5ccccc5n4)CC3)C(=O)[C@@H]3CC=CC[C@H]23)cc1OC`: the IC50 is 871 nM in the test with Trypanosoma brucei and 7410 nM in test [3]. In addition, the Ki is 2.45 nM in test [1] and 646 nM in test [2].

On to `COc1ccc(C2=NN(C3CCN(C(=O)CN4C(=O)CC5(CCCCC5)CC4=O)CC3)C(=O)[C@@H]3CCCC[C@H]23)cc1OC`, for which, in test [2], the Ki is more than 9770 nM. Moreover, the IC50 in test [3] is 8510 nM.

Consider `COc1ccc(-c2nn(C3CCNCC3)c(=O)n3ccnc23)cc1OC`, for which the IC50 in the test with Trypanosoma brucei was 32400 nM; in test [3], 64600 nM. In test [2], this compound gave a Ki of more than 31600 nM.

With `COc1ccc(-c2n[nH]c(=O)n3ccnc23)cc1OC`, the IC50 (with Trypanosoma brucei; in test [3]) was 64600 nM in each case. Moreover, the Ki in test [2] is more than 31600 nM.

Regarding `COc1ccc(C2=NN(C3CCN(c4ncnc5ccccc45)CC3)C(=O)[C@@H]3CC=CC[C@H]23)cc1OC`, the IC50 in the test with Trypanosoma brucei is 263 nM; in test [3], 3020 nM. Moreover, the Ki in test [1] was 0.224 nM; in test [2], 646 nM.

`CC1(C)CC(=O)N(CC(=O)N2CCC(N3N=C(c4ccc(F)c(F)c4)[C@H]4CCCC[C@H]4C3=O)CC2)C(=O)C1`: the IC50 in the test on Trypanosoma brucei was 45700 nM; in test [3] it was 42700 nM. In test [2], the Ki was more than 22400 nM.

Turning to `COc1ccc(-c2ccc(=O)n(C3CCN(c4nc(N)nc5sccc45)CC3)n2)cc1OC`, the IC50 is 7760 nM with Trypanosoma brucei and 11200 nM in test [3]. In test [2], this compound had a Ki of more than 3720 nM.

As to `COc1ccc(C2=NN(C3CCN(c4nc(N)nc5sccc45)CC3)C(=O)[C@@H]3CC=CC[C@H]23)cc1Cl`, the IC50 in the test with Trypanosoma brucei is 2000 nM; in test [3] it was 64600 nM. Further, the Ki in test [1] is 30.2 nM; in test [2], 832 nM.

`COc1ccc(C2=NN(C3CCN(C(=O)CN4C(=O)CC(C)C4=O)CC3)C(=O)[C@@H]3CC=CC[C@H]23)cc1OC` (some centres not stated): the IC50 was 1820 nM in the test with Trypanosoma brucei and 64600 nM in test [3]. Moreover, the Ki was 0.17 nM in test [1] and 75.9 nM in test [2].

Regarding `O=C1[C@@H]2CC=CC[C@@H]2C(c2ccc(OC(F)F)c(O)c2)=NN1C1CCN(c2ncnc3ccsc23)CC1`, the IC50 with Trypanosoma brucei is 3390 nM; in test [3] it was 64600 nM. The Ki in test [2] was more than 1660 nM.

As for `COc1ccc(-c2nn(C3CCN(c4nc(N)nc5sccc45)CC3)c(=O)n3ccnc23)cc1OC`, the IC50 (in the test on Trypanosoma brucei; in test [3]) was 64600 nM throughout. The compound also had a Ki in test [2] of more than 18200 nM.

As to `COc1ccc(C2=NN(C3CCN(c4ncc5sccc5n4)CC3)C(=O)[C@@H]3CC=CC[C@H]23)cc1OC`, the IC50 is 2290 nM in the test on Trypanosoma brucei and 64600 nM in test [3]. Further, the values for the Ki in test [1] and in test [2] were 2.57 nM and 692 nM, respectively.

As for `COc1ccc(C2=NN(C3CCN(c4ncnc5ccsc45)CC3)C(=O)C2(C)C)cc1OC`, the IC50 is 32400 nM with Trypanosoma brucei and 25100 nM in test [3]. The compound also gave a Ki in test [2] of more than 2040 nM.

With `CC1(C)CC(=O)N(CC(=O)N2CCC(N3N=C(c4ccc(F)cc4)[C@H]4CC=CC[C@H]4C3=O)CC2)C(=O)C1` (relative stereo), the IC50 in the test on Trypanosoma brucei was 64600 nM; in test [3] it was 29500 nM. The Ki is 0.12 nM in test [1] and 77.6 nM in test [2].

Consider `COc1ccc(C2=NN(C3CCN(c4nc(N)nc5ccccc45)CC3)C(=O)[C@@H]3CC=CC[C@H]23)cc1OC`, for which the IC50 in the test on Trypanosoma brucei was 813 nM; in test [3] it was 7760 nM. Moreover, the Ki is 0.155 nM in test [1] and 24.5 nM in test [2].

For the compound `COc1ccc(C2=NN(C3CCN(c4ncc5ccccc5n4)CC3)C(=O)[C@@H]3CC=CC[C@H]23)cc1OC`, the IC50 with Trypanosoma brucei is 1700 nM; in test [3], 64600 nM. The Ki was 0.589 nM in test [1] and 646 nM in test [2].

As to `COc1ccc(C2=NN(C3CN(C(=O)CN4C(=O)CC(C)(C)CC4=O)C3)C(=O)[C@@H]3CC=CC[C@H]23)cc1OC`, the IC50 with Trypanosoma brucei was 1820 nM; in test [3], 64600 nM. In addition, the values for the Ki in test [1] and in test [2] were 0.389 nM and 102 nM, respectively.

Consider `COc1ccc(C2=NN(C3CCN(c4nccc(N)n4)CC3)C(=O)[C@@H]3CC=CC[C@H]23)cc1OC`, for which the results for the IC50 (in the test with Trypanosoma brucei; in test [3]) were 1860 nM and 17400 nM, respectively. Moreover, the results for the Ki in test [1] and in test [2] were 0.316 nM and 110 nM, respectively.

As to `COc1ccc(C2=NN(C3CCN(c4nc(N)nc5[nH]cnc45)CC3)C(=O)[C@@H]3CC=CC[C@H]23)cc1OC`, the values for the IC50 (with Trypanosoma brucei; in test [3]) were 1700 nM and 17800 nM, respectively. In addition, the Ki in test [1] was 0.871 nM; in test [2], 105 nM.

In the case of `COc1ccc(C2=NN(C3CCN(c4ncnc5ccsc45)CC3)C(=O)[C@@H]3CC=CC[C@H]23)cc1OC`, the IC50 in the test with Trypanosoma brucei is 372 nM; in test [3], 7240 nM. The Ki is 0.234 nM in test [1] and 66.1 nM in test [2].

`O=C(CN1C(=O)CC2(CCCCC2)CC1=O)N1CCC(N2N=C(c3ccc(OC(F)F)c(OC(F)F)c3)[C@H]3CC=CC[C@H]3C2=O)CC1`: the values for the IC50 (in the test with Trypanosoma brucei; in test [3]) were 7590 nM and 64600 nM, respectively. Moreover, the Ki was 1.62 nM in test [1] and 776 nM in test [2].

Regarding `O=C1[C@@H]2CC=CC[C@@H]2C(c2ccc(O)c(O)c2)=NN1C1CCN(c2ncnc3ccsc23)CC1`, the values for the IC50 (in the test with Trypanosoma brucei; in test [3]) were 5130 nM and 25100 nM, respectively. Besides, the Ki is 63.1 nM in test [1] and 891 nM in test [2].

As for `COc1ccc(C2=NN(C3CCN(c4ccnc(N)n4)CC3)C(=O)[C@@H]3CC=CC[C@H]23)cc1OC`, the IC50 with Trypanosoma brucei is 3630 nM; in test [3], 3890 nM. The inhibition constant (Ki) in test [1] is 0.513 nM; in test [2] it was 257 nM.

Regarding `O=C(CN1C(=O)CC2(CCCCC2)CC1=O)N1CCC(N2N=C(c3ccc(F)cc3)[C@H]3CC=CC[C@H]3C2=O)CC1` (relative stereo), the half-maximal inhibitory concentration (IC50) was 10200 nM in the test with Trypanosoma brucei and 64600 nM in test [3]. Moreover, the Ki in test [2] is more than 9550 nM.

In the case of `O=C(CN1C(=O)CC2(CCCC2)CC1=O)N1CCC(N2N=C(c3ccc(F)cc3)[C@H]3CC=CC[C@H]3C2=O)CC1` (relative stereo), the IC50 with Trypanosoma brucei was 32400 nM; in test [3] it was 40700 nM. In test [2], this compound showed a Ki of more than 16600 nM.

These data come from ChEMBL document CHEMBL4402584, “Lead Optimization of Phthalazinone Phosphodiesterase Inhibitors as Novel Antitrypanosomal Compounds” (J Med Chem, 2020).
